For 2 compounds, IC50, CLint scaled and inhibition results are on record in ChEMBL document CHEMBL3393009 (J Med Chem, 2015).

SMILES strings stand for the structures. The source made the active and inactive calls. The calls are words filed in the database; no cut-off is given here.

For data set [1], the target named is T1, Tyrosine-protein kinase JAK1 (Homo sapiens, UniProt P23458). The experiment in a line: Inhibition of JAK1 (unknown origin).
The target of data set [2] is T2, Tyrosine-protein kinase JAK3 (Homo sapiens, UniProt P52333).
T2 sequence (P52333 whole entry): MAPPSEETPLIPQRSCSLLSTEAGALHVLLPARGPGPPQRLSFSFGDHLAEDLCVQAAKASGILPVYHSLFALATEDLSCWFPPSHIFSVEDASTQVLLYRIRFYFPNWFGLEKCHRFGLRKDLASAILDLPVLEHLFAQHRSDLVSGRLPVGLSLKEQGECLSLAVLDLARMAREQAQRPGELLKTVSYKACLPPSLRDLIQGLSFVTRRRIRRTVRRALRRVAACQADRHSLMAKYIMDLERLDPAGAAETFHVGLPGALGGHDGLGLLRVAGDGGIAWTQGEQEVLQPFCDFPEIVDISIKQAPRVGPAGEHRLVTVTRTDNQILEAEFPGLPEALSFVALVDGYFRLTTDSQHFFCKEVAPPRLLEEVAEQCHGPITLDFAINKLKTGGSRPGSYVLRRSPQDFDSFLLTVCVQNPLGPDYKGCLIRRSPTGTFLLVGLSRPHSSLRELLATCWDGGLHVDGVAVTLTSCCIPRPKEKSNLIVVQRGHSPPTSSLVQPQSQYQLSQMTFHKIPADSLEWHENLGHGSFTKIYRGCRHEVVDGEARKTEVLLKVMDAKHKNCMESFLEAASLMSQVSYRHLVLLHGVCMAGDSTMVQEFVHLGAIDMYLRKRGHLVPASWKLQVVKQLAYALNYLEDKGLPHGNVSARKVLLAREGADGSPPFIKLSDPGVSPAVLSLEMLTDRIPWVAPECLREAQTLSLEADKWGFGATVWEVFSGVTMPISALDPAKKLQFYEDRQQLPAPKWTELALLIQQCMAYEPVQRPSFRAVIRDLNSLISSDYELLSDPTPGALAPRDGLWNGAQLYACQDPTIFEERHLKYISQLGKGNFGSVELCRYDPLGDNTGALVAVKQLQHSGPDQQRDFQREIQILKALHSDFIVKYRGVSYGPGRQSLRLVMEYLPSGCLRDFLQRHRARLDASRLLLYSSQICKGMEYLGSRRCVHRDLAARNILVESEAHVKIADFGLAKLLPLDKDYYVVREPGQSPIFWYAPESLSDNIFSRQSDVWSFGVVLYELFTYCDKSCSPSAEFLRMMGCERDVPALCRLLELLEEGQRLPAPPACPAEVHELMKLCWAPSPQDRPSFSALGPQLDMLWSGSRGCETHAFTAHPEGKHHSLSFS
Kind of data set: Inhibition of JAK3 (unknown origin).

Data set [3] addresses Leucine-rich repeat serine/threonine-protein kinase 2 (Homo sapiens, UniProt Q5S007, G2019S). Kind of data set: Inhibition of GST-tagged truncated human recombinant LRRK2 G2019S mutant using fluorescein-labeled LRRKtide peptide substrate incubated for 90 mins. An outline of the steps: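 LRRK2 enzyme with fluorescein-LRRKtide in 50 mM HEPES pH 7.5, 3 mM MgCl2, 2 mM DTT, 0.01% Brij35. Final levels: 100 nM LRRKtide, 50 μM ATP, 1.7 μg/mL enzyme. Compound 11-point half-log series, top 32 μM. Reaction at room temperature, 2 h for wild type and 90 min for mutant. Stopped with EDTA plus Tb anti-phospho-ERM. TR-FRET 520/495 ratio read after 1 h. Geometric mean, n ≥ 2.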

Data set [4] deals with T3, Leucine-rich repeat serine/threonine-protein kinase 2 (Homo sapiens, UniProt Q5S007). Kind of data set: Inhibition of full length LRRK2 (unknown origin) expressed in HEK293 cells assessed as reduction in S935 phosphorylation incubated for 90 mins by ELISA method. It is filed as cell-based. Background: In an ELISA, binding on a coated surface is turned into a signal by an enzyme label.

The target of data set [5] is T4, Tyrosine-protein kinase JAK2 (Homo sapiens, UniProt O60674). The experiment in a line: Inhibition of JAK2 (unknown origin).
Data set [6] is described as follows: Clearance in human liver microsomes. It is filed as ADME. Particulars: read-out: CLH. The essentials: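 Human liver microsomal clearance.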
In data set [7] the target is T4, Tyrosine-protein kinase JAK2. Kind of data set: Inhibition of JAK2 (JH1 domain-catalytic) (unknown origin) at 1 uM.
Data set [8] deals with T1, Tyrosine-protein kinase JAK1. The experiment in a line: Inhibition of JAK1 (JH1 domain-catalytic) (unknown origin) at 1 uM.
Data set [9] concerns the target T3, Leucine-rich repeat serine/threonine-protein kinase 2. Kind of data set: Inhibition of LRRK2 in human PBMCs by ActivX KiNativ method.
In data set [10] the target is T5, Tyrosine-protein kinase JAK3 (Homo sapiens) (UniProt P52333).
T5 sequence (whole entry): T2 sequence (P52333 whole entry)
The experiment in a line: Inhibition of JAK3 (JH1 domain-catalytic) (unknown origin) at 1 uM.

Data set [11] deals with T1, Tyrosine-protein kinase JAK1. Kind of data set: Inhibition of JAK1 (JH2 domain-pseudokinase) (unknown origin) at 1 uM.

T3 sequence (Q5S007 whole entry): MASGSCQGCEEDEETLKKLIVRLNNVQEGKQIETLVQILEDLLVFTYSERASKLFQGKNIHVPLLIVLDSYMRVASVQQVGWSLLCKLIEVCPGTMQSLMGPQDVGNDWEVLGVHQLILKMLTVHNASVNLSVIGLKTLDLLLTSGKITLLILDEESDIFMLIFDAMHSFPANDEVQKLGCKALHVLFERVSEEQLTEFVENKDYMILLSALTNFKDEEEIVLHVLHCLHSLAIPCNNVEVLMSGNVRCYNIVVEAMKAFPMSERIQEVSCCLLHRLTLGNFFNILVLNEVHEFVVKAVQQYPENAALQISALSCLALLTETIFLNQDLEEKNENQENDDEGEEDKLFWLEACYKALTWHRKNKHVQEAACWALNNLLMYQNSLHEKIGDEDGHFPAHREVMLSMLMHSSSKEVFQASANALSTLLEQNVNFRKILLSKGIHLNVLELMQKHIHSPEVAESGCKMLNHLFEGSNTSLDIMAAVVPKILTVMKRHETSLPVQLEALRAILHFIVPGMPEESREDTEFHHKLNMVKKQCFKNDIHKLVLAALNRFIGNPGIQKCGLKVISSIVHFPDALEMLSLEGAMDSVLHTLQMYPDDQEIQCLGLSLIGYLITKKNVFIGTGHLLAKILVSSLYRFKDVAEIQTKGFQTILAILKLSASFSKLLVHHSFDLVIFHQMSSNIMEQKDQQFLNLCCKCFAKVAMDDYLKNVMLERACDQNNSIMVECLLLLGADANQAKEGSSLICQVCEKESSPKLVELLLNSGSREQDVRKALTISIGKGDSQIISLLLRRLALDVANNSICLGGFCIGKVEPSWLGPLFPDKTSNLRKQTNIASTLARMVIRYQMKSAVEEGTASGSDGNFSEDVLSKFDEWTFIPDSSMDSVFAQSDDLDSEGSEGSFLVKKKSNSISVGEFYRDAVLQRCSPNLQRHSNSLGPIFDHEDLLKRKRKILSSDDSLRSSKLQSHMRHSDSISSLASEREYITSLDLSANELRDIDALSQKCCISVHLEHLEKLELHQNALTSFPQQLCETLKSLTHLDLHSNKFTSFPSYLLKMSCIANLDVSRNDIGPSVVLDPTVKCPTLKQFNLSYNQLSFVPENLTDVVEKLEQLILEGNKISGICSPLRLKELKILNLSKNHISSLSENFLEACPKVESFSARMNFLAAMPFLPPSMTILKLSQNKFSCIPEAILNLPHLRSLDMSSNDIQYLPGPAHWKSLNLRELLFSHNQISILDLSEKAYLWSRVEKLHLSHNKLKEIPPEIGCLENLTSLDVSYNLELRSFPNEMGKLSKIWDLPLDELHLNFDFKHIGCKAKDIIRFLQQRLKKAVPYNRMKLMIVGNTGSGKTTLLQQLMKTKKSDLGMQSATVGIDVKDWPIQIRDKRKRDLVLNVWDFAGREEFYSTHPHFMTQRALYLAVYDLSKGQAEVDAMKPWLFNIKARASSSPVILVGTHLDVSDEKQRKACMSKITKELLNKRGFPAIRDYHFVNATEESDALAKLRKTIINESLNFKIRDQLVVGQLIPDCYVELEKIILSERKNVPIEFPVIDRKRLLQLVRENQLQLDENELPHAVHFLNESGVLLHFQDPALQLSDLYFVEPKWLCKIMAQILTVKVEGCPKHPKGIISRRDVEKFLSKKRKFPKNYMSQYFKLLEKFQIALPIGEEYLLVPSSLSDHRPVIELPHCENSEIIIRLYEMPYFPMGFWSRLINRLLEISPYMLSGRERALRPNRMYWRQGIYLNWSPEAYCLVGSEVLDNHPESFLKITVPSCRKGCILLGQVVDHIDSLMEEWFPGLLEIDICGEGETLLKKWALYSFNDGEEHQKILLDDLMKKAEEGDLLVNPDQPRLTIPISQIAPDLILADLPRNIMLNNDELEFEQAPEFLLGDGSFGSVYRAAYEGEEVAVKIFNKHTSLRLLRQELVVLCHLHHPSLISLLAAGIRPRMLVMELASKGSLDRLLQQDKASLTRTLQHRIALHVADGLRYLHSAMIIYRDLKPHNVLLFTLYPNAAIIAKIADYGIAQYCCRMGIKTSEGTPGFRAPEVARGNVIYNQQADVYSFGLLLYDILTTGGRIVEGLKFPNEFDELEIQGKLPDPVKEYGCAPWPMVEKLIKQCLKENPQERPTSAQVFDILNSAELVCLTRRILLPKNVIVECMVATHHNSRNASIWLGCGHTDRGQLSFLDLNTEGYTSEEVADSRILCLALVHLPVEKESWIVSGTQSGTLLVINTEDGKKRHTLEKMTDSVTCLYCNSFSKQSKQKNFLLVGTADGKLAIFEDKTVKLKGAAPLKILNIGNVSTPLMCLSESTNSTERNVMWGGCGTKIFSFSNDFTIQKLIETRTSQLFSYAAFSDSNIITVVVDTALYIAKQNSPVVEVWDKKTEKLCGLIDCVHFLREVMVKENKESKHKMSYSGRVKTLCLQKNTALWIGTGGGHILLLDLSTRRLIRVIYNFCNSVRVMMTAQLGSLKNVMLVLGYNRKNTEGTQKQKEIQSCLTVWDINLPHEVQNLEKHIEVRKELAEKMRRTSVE
T1 sequence (P23458 whole entry): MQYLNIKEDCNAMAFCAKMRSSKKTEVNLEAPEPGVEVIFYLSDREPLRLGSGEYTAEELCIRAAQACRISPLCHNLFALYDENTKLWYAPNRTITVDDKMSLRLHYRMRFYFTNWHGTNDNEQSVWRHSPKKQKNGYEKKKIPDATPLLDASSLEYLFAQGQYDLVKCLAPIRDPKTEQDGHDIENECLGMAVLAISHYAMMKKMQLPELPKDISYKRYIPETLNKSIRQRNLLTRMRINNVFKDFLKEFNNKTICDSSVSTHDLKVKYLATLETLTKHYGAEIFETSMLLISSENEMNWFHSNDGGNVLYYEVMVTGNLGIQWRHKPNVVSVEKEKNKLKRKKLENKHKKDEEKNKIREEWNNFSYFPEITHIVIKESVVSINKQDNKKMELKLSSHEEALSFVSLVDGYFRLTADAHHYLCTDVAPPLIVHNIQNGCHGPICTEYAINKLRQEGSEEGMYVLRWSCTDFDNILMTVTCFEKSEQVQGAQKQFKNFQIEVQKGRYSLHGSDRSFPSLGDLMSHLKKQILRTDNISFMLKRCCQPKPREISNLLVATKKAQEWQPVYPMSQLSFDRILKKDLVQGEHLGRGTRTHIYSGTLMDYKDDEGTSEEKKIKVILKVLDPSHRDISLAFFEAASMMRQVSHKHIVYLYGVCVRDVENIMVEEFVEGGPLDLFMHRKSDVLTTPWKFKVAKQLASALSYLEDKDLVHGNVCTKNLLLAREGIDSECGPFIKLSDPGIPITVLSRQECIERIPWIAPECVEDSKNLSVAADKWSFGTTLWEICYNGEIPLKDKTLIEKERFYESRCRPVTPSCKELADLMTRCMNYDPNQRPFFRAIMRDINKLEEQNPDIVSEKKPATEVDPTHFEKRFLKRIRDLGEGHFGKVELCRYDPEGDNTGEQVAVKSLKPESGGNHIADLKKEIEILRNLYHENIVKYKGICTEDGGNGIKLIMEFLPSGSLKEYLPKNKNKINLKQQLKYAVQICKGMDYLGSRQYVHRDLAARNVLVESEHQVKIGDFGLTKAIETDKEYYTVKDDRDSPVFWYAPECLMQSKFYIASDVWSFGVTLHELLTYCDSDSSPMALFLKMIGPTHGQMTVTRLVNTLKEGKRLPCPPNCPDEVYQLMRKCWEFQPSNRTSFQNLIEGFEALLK
T4 sequence (O60674 whole entry): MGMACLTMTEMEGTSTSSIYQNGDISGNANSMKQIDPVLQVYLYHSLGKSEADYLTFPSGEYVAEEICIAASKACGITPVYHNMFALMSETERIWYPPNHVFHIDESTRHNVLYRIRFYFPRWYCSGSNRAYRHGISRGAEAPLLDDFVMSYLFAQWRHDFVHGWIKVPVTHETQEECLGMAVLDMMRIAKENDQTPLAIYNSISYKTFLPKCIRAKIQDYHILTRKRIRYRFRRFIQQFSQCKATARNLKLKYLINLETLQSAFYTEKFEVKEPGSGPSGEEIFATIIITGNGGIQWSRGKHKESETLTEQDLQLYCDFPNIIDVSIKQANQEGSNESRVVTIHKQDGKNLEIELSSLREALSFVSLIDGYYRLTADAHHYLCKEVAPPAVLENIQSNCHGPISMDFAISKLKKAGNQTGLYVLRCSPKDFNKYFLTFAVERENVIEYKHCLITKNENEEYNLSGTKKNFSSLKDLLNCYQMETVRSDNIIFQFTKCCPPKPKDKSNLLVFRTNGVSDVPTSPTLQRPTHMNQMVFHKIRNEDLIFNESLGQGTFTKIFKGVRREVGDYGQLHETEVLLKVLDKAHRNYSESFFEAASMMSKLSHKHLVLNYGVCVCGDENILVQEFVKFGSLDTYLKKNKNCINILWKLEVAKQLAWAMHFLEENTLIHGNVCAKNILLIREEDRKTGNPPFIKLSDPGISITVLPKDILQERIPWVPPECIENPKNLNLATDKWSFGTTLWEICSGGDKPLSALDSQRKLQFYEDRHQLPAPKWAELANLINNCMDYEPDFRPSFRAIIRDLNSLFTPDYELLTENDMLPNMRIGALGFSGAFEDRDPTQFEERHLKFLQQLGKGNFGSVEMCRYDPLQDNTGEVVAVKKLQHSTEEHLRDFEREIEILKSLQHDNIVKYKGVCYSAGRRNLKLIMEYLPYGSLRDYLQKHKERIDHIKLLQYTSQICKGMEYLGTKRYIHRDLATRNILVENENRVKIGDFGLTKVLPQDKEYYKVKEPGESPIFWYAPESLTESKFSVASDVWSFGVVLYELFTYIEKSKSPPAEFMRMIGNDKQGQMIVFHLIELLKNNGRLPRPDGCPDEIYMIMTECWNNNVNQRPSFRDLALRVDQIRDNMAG
Leucine-rich repeat serine/threonine-protein kinase 2 (Homo sapiens, UniProt Q5S007, G2019S), sequence (Q5S007 whole entry G2019S, the tested form may be a part): as the sequence (Q5S007 whole entry) above, with G2019S counted along it

As usually defined, the IC50 is the point on the concentration scale where inhibition reaches its midpoint. Take `C[C@H]1CCCN(c2ncnc3[nH]cc(-c4cccc(C#N)c4)c23)C1`: the IC50 came out at 1620 nM in [1]; 54 nM in [2]; 49 nM in data set [3]; 210 nM in data set [4]; 575 nM in [5]. In addition, the CLint scaled in [6] was determined as 220 mL/min/kg.

On to `CN(C)c1ncnc2[nH]cc(-c3cccc(C#N)c3)c12`, for which the inhibition entry in [7], in data set [8], in data set [10] and in data set [11] was “inactive” throughout. In addition, the values for the IC50 in [4] and in [9] were 89 nM and 42 nM, respectively. For the same compound, the CLint scaled in data set [6] came to 70 mL/min/kg.
